# From ChEMBL document CHEMBL2331384, “Synthesis, crystal structure and antibacterial activity of new highly functionalized ionic compounds based on the imidazole nucleus” (2013)
# The source made the active and inactive calls. No cut-off for these calls is given here.
# What was measured:
# Staphylococcus aureus [1] = test: Antimicrobial activity against Staphylococcus aureus ATTC-25923 after 1 day by agar dilution method; type: functional; conditions: ATTC-25923, 24 h
# Method in brief: (§1)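 Inoculum was an overnight broth culture diluted to about 10^6 cell/mL. MIC (µg/mL) was determined by a standardized agar dilution technique after 1 day of exposure.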
# Pseudomonas aeruginosa [2] = test: Antimicrobial activity against Pseudomonas aeruginosa ATCC 27853 after 1 day by agar dilution method; type: functional; conditions: ATCC 27853, 24 h; method in brief: as §1
# Pseudomonas aeruginosa [3] = test: Antimicrobial activity against Pseudomonas aeruginosa ATCC 27853 at 200 ug after overnight incubation by disk-diffusion method; type: functional; conditions: for zone of inhibition at 200 µg/disc: read-out: DIZ
# Method in brief: (§2)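 Bacterial suspension spread over a Mueller–Hinton agar surface. 6 mm paper disks each loaded with 200 µg of compound dissolved in DMSO were placed on the agar. Plates were incubated overnight at 37 °C, and inhibition zone diameters were measured with a ruler in mm.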
# Escherichia coli [4] = test: Antimicrobial activity against Escherichia coli ATTC-25922 at 200 ug after overnight incubation by disk-diffusion method; type: functional; conditions: for zone of inhibition at 200 µg/disc: read-out: DIZ; method in brief: as §2
# Escherichia coli [5] = test: Antimicrobial activity against Escherichia coli ATTC-25922 after 1 day by agar dilution method; type: functional; conditions: ATTC-25922, 24 h; method in brief: as §1
# Staphylococcus aureus [6] = test: Antimicrobial activity against Staphylococcus aureus ATTC-25923 at 200 ug after overnight incubation by disk-diffusion method; type: functional; conditions: for zone of inhibition at 200 µg/disc: read-out: DIZ; method in brief: as §2
# Salmonella typhimurium [7] = test: Antimicrobial activity against Salmonella typhimurium ATCC 07095 after 1 day by agar dilution method; type: functional, Salmonella enterica subsp. enterica serovar Typhimurium; conditions: Salmonella enterica, ATCC 07095, 24 h; method in brief: as §1
# Salmonella typhimurium [8] = test: Antimicrobial activity against Salmonella typhimurium ATCC 07095 at 200 ug after overnight incubation by disk-diffusion method; type: functional, Salmonella enterica subsp. enterica serovar Typhimurium; conditions: for zone of inhibition at 200 µg/disc: Salmonella enterica, read-out: DIZ; for diameter of the inhibition zone (DIZ): Salmonella enterica subsp. enterica serovar Typhimurium; method in brief: as §2
# Staphylococcus aureus [9] = test: Antimicrobial activity against Staphylococcus aureus ATTC-25923 at 100 ug after overnight incubation by disk-diffusion method; type: functional, organism-based
# Escherichia coli [10] = test: Antimicrobial activity against Escherichia coli ATTC-25922 at 100 ug after overnight incubation by disk-diffusion method; type: functional, organism-based
# Salmonella typhimurium [11] = test: Antimicrobial activity against Salmonella typhimurium ATCC 07095 at 100 ug after overnight incubation by disk-diffusion method; type: functional, organism-based; conditions: Salmonella enterica subsp. enterica serovar Typhimurium
Compound,MIC (Staphylococcus aureus [1]) [µg/mL],MIC (Pseudomonas aeruginosa [2]) [µg/mL],zone of inhibition at 200 µg/disc (Pseudomonas aeruginosa [3]) [mm],zone of inhibition at 200 µg/disc (Escherichia coli [4]) [mm],MIC (Escherichia coli [5]) [µg/mL],zone of inhibition at 200 µg/disc (Staphylococcus aureus [6]) [mm],MIC (Salmonella typhimurium [7]) [µg/mL],zone of inhibition at 200 µg/disc (Salmonella typhimurium [8]) [mm],diameter of the inhibition zone (DIZ) (Pseudomonas aeruginosa [3]),diameter of the inhibition zone (DIZ) (Escherichia coli [4]),diameter of the inhibition zone (DIZ) (Salmonella typhimurium [8]),diameter of the inhibition zone (DIZ) (Staphylococcus aureus [6]),zone of inhibition (Staphylococcus aureus [9]) [mm],zone of inhibition (Escherichia coli [10]) [mm],zone of inhibition (Salmonella typhimurium [11]) [mm]
Cn1c(Br)c(Br)[n+](CC(=O)c2ccccc2)c1-c1ccccc1.[Br-],250,50,8,9,50,12,150,7,–,–,–,–,–,–,–
Cc1n(C)c([N+](=O)[O-])c[n+]1CC(=O)c1ccccc1.[Br-],> 250,> 250,10,9,50,9,50,7,–,–,–,–,–,–,–
Cn1c[n+](CC(=O)c2ccccc2)c(I)c1I.[Br-],250,25,8,12,25,15,12.5,9,–,–,–,–,–,–,–
CCOC(=O)C[n+]1c(Br)c(Br)n(C)c1C.[Br-],> 250,250,–,–,25,10,> 250,–,inactive,inactive,inactive,–,–,–,–
Cc1n(C)c(Br)c(Br)[n+]1CC(=O)c1ccccc1.[Br-],> 250,150,9,9,12.5,7,> 250,7,–,–,–,–,–,–,–
Cn1c[n+](CC(=O)c2ccccc2)cc1[N+](=O)[O-].[Br-],> 250,12.5,9,–,12.5,–,12.5,–,–,inactive,inactive,inactive,–,–,–
CCOC(=O)C[n+]1c(Br)c(Br)n(C)c1-c1ccccc1.[Br-],> 250,25,7,–,50,9,25,7,–,inactive,–,–,–,–,–
CCOC(=O)C[n+]1cn(C)c(I)c1I.[Br-],250,6.2,9,–,6.2,–,50,–,–,inactive,inactive,inactive,–,–,–
Cn1c(Br)c(Br)[n+](CC(=O)c2ccccc2)c1CO.[Br-],> 250,50,9,7,25,7,> 250,–,–,–,inactive,–,–,–,–
CCOC(=O)C[n+]1c(Br)c(Br)n(C)c1CO.[Br-],> 250,25,7,7,150,–,> 250,–,–,–,inactive,inactive,–,–,–
Cc1n(C)c(I)c(I)[n+]1CC(=O)c1ccccc1.[Br-],> 250,12.5,9,9,12.5,15,25,8,–,–,–,–,–,–,–
CCOC(=O)C[n+]1c(I)c(I)n(C)c1C.[Br-],> 250,25,9,–,25,–,> 250,–,–,inactive,inactive,inactive,–,–,–
SPIRAMYCIN,–,–,–,–,–,–,–,–,–,–,–,–,22,9,9
